From ChEMBL document CHEMBL4270541, “Synthesis and antimicrobial evaluation of amino sugar-based naphthoquinones and isoquinoline-5,8-diones and their halogenated compounds” (Eur J Med Chem, 2018)
In brackets after ≈: the same amount, converted by molar mass. Activity calls are given as the source filed them. No cut-off for these calls is given here.

How the values were obtained:
[1] = tested on: Escherichia coli; assay: Ratio of MBC99.9 to MIC for Escherichia coli INCQS 00033 ATCC 25922; type: functional, ATCC 25922 INCQS 00033
Method in brief: (§1)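 MBC/MIC ratio from the 24 h, 37°C microdilution MIC and the agar-plating MBC (99.9% growth inhibition). A ratio ≤2 was classed as bactericidal and ≥4 as bacteriostatic.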

[2] = tested on: Pseudomonas aeruginosa; assay: Bactericidal activity against Pseudomonas aeruginosa INCQS 00099 ATCC 27853 incubated for 24 hrs followed by transfer of microbial suspension to agar plates and measured after 24 hrs post transfer by resazurin dye-based colorimetric analysis; type: functional; settings: INCQS 00099 ATCC 27853, 24 h, read-out: MBC99.9
Method in brief: (§2)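 For MBC, 10 µL from each clear MIC well was plated on agar and incubated 24 h at 37°C. MBC is the minimum concentration inhibiting 99.9% of growth. […] Triplicate.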

[3] = tested on: Staphylococcus simulans; assay: Antimicrobial activity against Staphylococcus simulans INCQS 00254 ATCC 27851 assessed as zone of inhibition at 5 mg/ml after 18 to 24 hrs by disc diffusion method; type: functional; settings: read-out: IZ
[4] = tested on: Pseudomonas aeruginosa; assay: Antimicrobial activity against Pseudomonas aeruginosa INCQS 00099 ATCC 27853 after 24 hrs by microdilution assay; type: functional; settings: INCQS 00099 ATCC 27853, 24 h
[5] = tested on: Escherichia coli; assay: Antimicrobial activity against Escherichia coli INCQS 00033 ATCC 25922 after 24 hrs by microdilution assay; type: functional; settings: ATCC 25922 INCQS 00033, 24 h
[6] = tested on: Staphylococcus aureus; assay: Bactericidal activity against methicillin-resistant Staphylococcus aureus BMB9393 incubated for 24 hrs followed by transfer of microbial suspension to agar plates and measured after 24 hrs post transfer by resazurin dye-based colorimetric analysis; type: functional; settings: BMB9393, 24 h, read-out: MBC99.9
Method in brief: (§3)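 From MIC wells with no visible growth, 10 µL is transferred to agar plates and incubated 24 h at 37°C. MBC is the minimum concentration inhibiting 99.9% of growth. […] Triplicate.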

[7] = tested on: Escherichia coli; assay: Bactericidal activity against Escherichia coli INCQS 00033 ATCC 25922 incubated for 24 hrs followed by transfer of microbial suspension to agar plates and measured after 24 hrs post transfer by resazurin dye-based colorimetric analysis; type: functional; settings: ATCC 25922 INCQS 00033, 24 h, read-out: MBC99.9; method in brief: as §2
[8] = tested on: Staphylococcus aureus; assay: Antimicrobial activity against Staphylococcus aureus INCQS 00015 ATCC 25923 assessed as zone of inhibition at 5 mg/ml after 18 to 24 hrs by disc diffusion method; type: functional; settings: read-out: IZ
[9] = tested on: Staphylococcus aureus; assay: Ratio of MBC99.9 to MIC for methicillin-resistant Staphylococcus aureus BMB9393; type: functional
Method in brief: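 MBC (99.9% kill on agar subculture of clear MIC wells, 24 h, 37°C) divided by broth microdilution MIC (24 h, 37°C). Ratio ≤2 taken as bactericidal and ≥4 as bacteriostatic.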

[10] = tested on: Staphylococcus aureus; assay: Antimicrobial activity against Staphylococcus aureus INCQS 00015 ATCC 25923 after 24 hrs by microdilution assay; type: functional; settings: INCQS 00015 ATCC 25923, 24 h
[11] = tested on: Staphylococcus epidermidis; assay: Bactericidal activity against Staphylococcus epidermidis INCQS 00016 ATCC 12228 incubated for 24 hrs followed by transfer of microbial suspension to agar plates and measured after 24 hrs post transfer by resazurin dye-based colorimetric analysis; type: functional; settings: ATCC 12228 INCQS 00016, 24 h, read-out: MBC99.9; method in brief: as §2
[12] = tested on: Staphylococcus epidermidis; assay: Ratio of MBC99.9 to MIC for Staphylococcus epidermidis INCQS 00016 ATCC 12228; type: functional, ATCC 12228 INCQS 00016; method in brief: as §1
[13] = tested on: Proteus mirabilis; assay: Antimicrobial activity against Proteus mirabilis INCQS 00095 ATCC 15290 assessed as zone of inhibition at 5 mg/ml after 18 to 24 hrs by disc diffusion method; type: functional; settings: read-out: IZ
[14] = tested on: Staphylococcus simulans; assay: Antimicrobial activity against Staphylococcus simulans INCQS 00254 ATCC 27851 after 24 hrs by microdilution assay; type: functional; settings: INCQS 00254 ATCC 27851, 24 h
[15] = tested on: Staphylococcus simulans; assay: Ratio of MBC99.9 to MIC for Staphylococcus simulans INCQS 00254 ATCC 27851; type: functional; method in brief: as §1
[16] = tested on: Escherichia coli; assay: Antimicrobial activity against Escherichia coli INCQS 00033 ATCC 25922 assessed as zone of inhibition at 5 mg/ml after 18 to 24 hrs by disc diffusion method; type: functional; settings: ATCC 25922 INCQS 00033, read-out: IZ
[17] = tested on: Staphylococcus epidermidis; assay: Antimicrobial activity against Staphylococcus epidermidis INCQS 00016 ATCC 12228 assessed as zone of inhibition at 5 mg/ml after 18 to 24 hrs by disc diffusion method; type: functional; settings: ATCC 12228 INCQS 00016, read-out: IZ
[18] = tested on: Staphylococcus aureus; assay: Antimicrobial activity against methicillin-resistant Staphylococcus aureus BMB9393 assessed as zone of inhibition at 5 mg/ml after 18 to 24 hrs by disc diffusion method; type: functional; settings: read-out: IZ
[19] = tested on: Staphylococcus aureus; assay: Bactericidal activity against Staphylococcus aureus INCQS 00015 ATCC 25923 incubated for 24 hrs followed by transfer of microbial suspension to agar plates and measured after 24 hrs post transfer by resazurin dye-based colorimetric analysis; type: functional; settings: INCQS 00015 ATCC 25923, 24 h, read-out: MBC99.9; method in brief: as §3
[20] = tested on: Staphylococcus aureus; assay: Ratio of MBC99.9 to MIC for Staphylococcus aureus INCQS 00015 ATCC 25923; type: functional; method in brief: as §1
[21] = tested on: Klebsiella pneumoniae; assay: Antimicrobial activity against Klebsiella pneumoniae INCQS 00083 ATCC 4352 assessed as zone of inhibition at 5 mg/ml after 18 to 24 hrs by disc diffusion method; type: functional; settings: read-out: IZ
[22] = tested on: Enterococcus faecalis; assay: Antimicrobial activity against Enterococcus faecalis INCQS 00234 ATCC 29212 assessed as zone of inhibition at 5 mg/ml after 18 to 24 hrs by disc diffusion method; type: functional; settings: ATCC 29212 INCQS 00234, read-out: IZ
[23] = tested on: Pseudomonas aeruginosa; assay: Ratio of MBC99.9 to MIC for Pseudomonas aeruginosa INCQS 00099 ATCC 27853; type: functional; method in brief: as §1
[24] = tested on: Staphylococcus aureus; assay: Antimicrobial activity against methicillin-resistant Staphylococcus aureus BMB9393 after 24 hrs by microdilution assay; type: functional; settings: BMB9393, 24 h
[25] = tested on: Staphylococcus epidermidis; assay: Antimicrobial activity against Staphylococcus epidermidis INCQS 00016 ATCC 12228 after 24 hrs by microdilution assay; type: functional; settings: ATCC 12228 INCQS 00016, 24 h
[26] = tested on: Staphylococcus simulans; assay: Bactericidal activity against Staphylococcus simulans INCQS 00254 ATCC 27851 incubated for 24 hrs followed by transfer of microbial suspension to agar plates and measured after 24 hrs post transfer by resazurin dye-based colorimetric analysis; type: functional; settings: INCQS 00254 ATCC 27851, 24 h, read-out: MBC99.9; method in brief: as §2
[27] = tested on: Pseudomonas aeruginosa; assay: Antimicrobial activity against Pseudomonas aeruginosa INCQS 00099 ATCC 27853 assessed as zone of inhibition at 5 mg/ml after 18 to 24 hrs by disc diffusion method; type: functional; settings: read-out: IZ
[28] = Hemolytic activity against human erythrocytes assessed as hemolysis at 200 ug/ml after 3 hrs by spectrophotometric analysis relative to control; type: ADME, cell-based, Erythrocyte; settings: read-out: Activity
Method in brief: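 Erythrocytes collected in citrate tubes, washed three times with PBS pH 7.4 by centrifugation and resuspended in PBS. Incubated with compounds at 200 µg/mL for 3 h at 37°C. Released hemoglobin was read in the supernatant at 545 nm against 1% Triton X-100 (complete lysis) and 1% DMSO (negative control). Below 10% hemolysis was taken as hemocompatible. Three independent experiments.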

[29] = tested on: Escherichia coli; assay: Bactericidal activity against Escherichia coli; type: functional
[30] = tested on: Escherichia coli; assay: Antimicrobial activity against Escherichia coli; type: functional
[31] = tested on: Staphylococcus epidermidis; assay: Antimicrobial activity against Staphylococcus epidermidis INCQS 00016 ATCC 12228 at 256 ug/ml after 24 hrs by microdilution assay; type: functional, organism-based; settings: ATCC 12228 INCQS 00016
[32] = tested on: Staphylococcus epidermidis; assay: Bactericidal activity against Staphylococcus epidermidis INCQS 00016 ATCC 12228 at 256 ug/ml incubated for 24 hrs followed by transfer of microbial suspension to agar plates and measured after 24 hrs post transfer by resazurin dye-based colorimetric analysis; type: functional, organism-based; settings: ATCC 12228 INCQS 00016; method in brief: as §2

SMILES | Ratio [1] | MBC [2] [µg/mL] | zone of inhibition at 5000 µg/mL [3] [mm] | MIC [4] [µg/mL] | MIC [5] [µg/mL] | MBC [6] [µg/mL] | MBC [7] [µg/mL] | zone of inhibition at 5000 µg/mL [8] [mm] | MIC [10] [µg/mL] | zone of inhibition at 5000 µg/mL [13] [mm] | MIC [14] [µg/mL] | Ratio [15] | zone of inhibition at 5000 µg/mL [16] [mm] | zone of inhibition at 5000 µg/mL [17] [mm] | zone of inhibition at 5000 µg/mL [18] [mm] | MBC [19] [µg/mL] | Ratio [20] | zone of inhibition at 5000 µg/mL [21] [mm] | zone of inhibition at 5000 µg/mL [22] [mm] | Ratio [23] | also measured
NC1=C(Br)C(=O)c2ccccc2C1=O | 1 | 32 (≈ 127 µM) | 17 | 32 (≈ 127 µM) | 64 (≈ 254 µM) | 64 (≈ 254 µM) | 64 (≈ 254 µM) | 10 | 64 (≈ 254 µM) | 0 | 128 (≈ 508 µM) | 1 | 8 | 12 | 16 | 64 (≈ 254 µM) | 1 | 0 | 0 | 1 | Ratio [9]: 1; MBC [11]: 128 µg/mL (≈ 508 µM); Ratio [12]: 1; MIC [24]: 64 µg/mL (≈ 254 µM); MIC [25]: 128 µg/mL (≈ 508 µM); MBC [26]: 128 µg/mL (≈ 508 µM); zone of inhibition at 5000 µg/mL [27]: 14 mm; hemolysis at 3 h, 200 ug/ml [28]: 10.1 to 14.4%
COC(=O)c1c(CBr)nc(C)c2c1C(=O)C(Br)=C(Nc1ccc(Cl)cc1)C2=O | – | – | – | – | – | – | – | – | – | – | – | – | – | – | – | – | – | – | – | – | MBC [29]: 2 to 4 µg/mL (≈ 3.78 to 7.57 µM); MIC [30]: 2 to 4 µg/mL (≈ 3.78 to 7.57 µM)
NC1=C(Cl)C(=O)c2ccccc2C1=O | 1 | 16 (≈ 77.1 µM) | 14 | 16 (≈ 77.1 µM) | 128 (≈ 617 µM) | 64 (≈ 308 µM) | 128 (≈ 617 µM) | 12 | 64 (≈ 308 µM) | 0 | 128 (≈ 617 µM) | 1 | 10 | 21 | 20 | 64 (≈ 308 µM) | 1 | 0 | 0 | 1 | Activity [31]: inactive; Activity [32]: inactive; MIC [24]: 64 µg/mL (≈ 308 µM); MBC [26]: 128 µg/mL (≈ 617 µM); zone of inhibition at 5000 µg/mL [27]: 15 mm; hemolysis at 3 h, 200 ug/ml [28]: 10.1 to 14.4%
COC(=O)c1c(C)nc(C)c2c1C(=O)C(Br)=C(Nc1ccc(OC)cc1)C2=O | – | – | – | – | – | – | – | – | – | – | – | – | – | – | – | – | – | – | – | – | MBC [29]: 2 to 4 µg/mL (≈ 4.49 to 8.98 µM); MIC [30]: 2 to 4 µg/mL (≈ 4.49 to 8.98 µM)
NC1=CC(=O)c2ccccc2C1=O | 1 | 64 (≈ 370 µM) | 18 | 64 (≈ 370 µM) | 32 (≈ 185 µM) | 64 (≈ 370 µM) | 32 (≈ 185 µM) | 15 | 64 (≈ 370 µM) | 0 | 64 (≈ 370 µM) | 1 | 20 | 17 | 17 | 64 (≈ 370 µM) | 1 | 0 | 0 | 1 | MBC [11]: 128 µg/mL (≈ 739 µM); Ratio [12]: 1; MIC [24]: 64 µg/mL (≈ 370 µM); MIC [25]: 128 µg/mL (≈ 739 µM); MBC [26]: 64 µg/mL (≈ 370 µM); zone of inhibition at 5000 µg/mL [27]: 12 mm; hemolysis at 3 h, 200 ug/ml [28]: 10.1 to 14.4%
